Laboratory results published in PMC2903386 (The Journal of Biological Chemistry, 2010).
Non-standard residues stand in square brackets, D forms with d. Residues, ends and D or L forms follow the SMILES beside them. *: point of attachment. X1 = CC[N+]1=C(C=CC=CC=C2N(CCCCCC(=O)NCCN3C(=O)CC(*)C3=O)c3ccc(S(=O)(=O)O)cc3C2(C)C)C(C)(C)c2cc(S(=O)(=O)[O-])ccc21; Propanoyl(3-maleimido) = O=C1C=CC(=O)N1CCC(=O)*; Ahx = NCCCCCC(=O)O

What was measured:
[1] = Tumor standardized uptake value; type: in vivo; settings: mouse, iv
[2] = Effect of inhibitors on cleavage of RLQLKL ACPP by PyMT tumor cystic fluid; type: biochemical, mouse; settings: for inhibition of cystic fluid cleavage of RLQLKL ACPP (in words): 5 μM Cy5-labeled RLQLKL ACPP, 2% cystic fluid, 2 h, 5 mM Ca-DTPA, 50 μM TPEN, 18 μM SB3CT, 50 nM GM6001, 0.26 μM prinomastat, 150 nM aprotinin, 100 μM leupeptin, 60 μM α1-antitrypsin, gel
In short: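 Cystic fluid was aspirated by syringe from surgically exposed fluid-filled mammary tumor nodules of PyMT mice. The 5 μm Cy5 peptide was incubated at 37 °C for 2 h in PBS with 1 μm ZnCl2. Inhibitors were used at manufacturer-recommended concentrations, including 10 μm E-64, 1 μm pepstatin A, protease inhibitor mixture III (1:1000) and mixture III plus DTPA. Cleavage was read by Tricine gel electrophoresis and Cy5 fluorescence imaging.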

[3] = test system: PyMT mammary tumors; assay: Fluorescence imaging contrast in PyMT tumor-bearing mice; type: in vivo, mouse; settings: PyMT mice, fluorescence imaging 48 h postinjection of 3 nmol
In short: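 PyMT transgenic mice bearing spontaneous mammary tumors were anesthetized with ketamine 80 mg/kg plus midazolam 5 mg/kg (1:1) and weighed. They were injected via the tail vein with Cy5 peptide: free peptide 100 μl of 100 μM (10 nmol) or albumin-reactive peptide 100 μl of 30 μM (3 nmol). Maestro imaging (ex 640 ± 24 nm, em >700 nm) was done at 6 h or 48 h, comparing tumor with adjacent normal tissue.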

[4] = Tumor uptake; type: in vivo; settings: nude, mouse, tumor (MDA-MB-435 M4A4 xenograft), iv, 10 nmol
In short: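 After imaging, mice were euthanized with isoflurane. 30 mg of each tissue was homogenized in 100 μl Tris pH 7.6 with 1% SDS, heated to 85 °C for 10 min, microwaved 10 s and spun at 20,500 × g for 15 min, then imaged. Tissue-specific spiked standards calibrated fluorescence. SUV = tissue peptide molality ÷ injected dose (mol/kg body weight). Values are means ± S.D.; two-tailed t tests.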

Row | Compound | inhibition of cystic fluid cleavage of RLQLKL ACPP (in words) [2] | other results
1 | CC[N+]1=C(C=CC=CC=C2N(CCCCCC(=O)NCCN3C(=O)CC(SC[C@@H](NC(=O)[C@@H](CCCNC(=N)N)NC(=O)[C@@H](CCCNC(=N)N)NC(=O)[C@@H](CCCNC(=N)N)NC(=O)[C@@H](CCCNC(=N)N)NC(=O)[C@@H](CCCNC(=N)N)NC(=O)[C@@H](CCCNC(=N)N)NC(=O)[C@@H](CCCNC(=N)N)NC(=O)[C@@H](CCCNC(=N)N)NC(=O)[C@@H](CCCNC(=N)N)NC(=O)CNC(=O)[C@H](C)NC(=O)[C@H](CC(C)C)NC(=O)CNC(=O)[C@H](CC(C)C)NC(=O)[C@@H]4CCCN4C(=O)CCCCCNC(=O)[C@@H](CCC(=O)O)NC(=O)[C@@H](CCC(=O)O)NC(=O)[C@@H](CCC(=O)O)NC(=O)[C@@H](CCC(=O)O)NC(=O)[C@@H](CCC(=O)O)NC(=O)[C@@H](CCC(=O)O)NC(=O)[C@@H](CCC(=O)O)NC(=O)[C@@H](CCC(=O)O)NC(=O)[C@H](N)CCC(=O)O)C(N)=O)C3=O)c3ccc(S(=O)(=O)O)cc3C2(C)C)C(C)(C)c2cc(S(=O)(=O)[O-])ccc21 (some centres unmarked) [PLGLAG ACPP, reference compound] (H-[dE][dE][dE][dE][dE][dE][dE][dE][dE][Ahx]PLGLAG[dR][dR][dR][dR][dR][dR][dR][dR][dR][dC](X1)-NH2) |  | SUV [1]: 0.51 ± 0.05 SUV
2 | CC(=O)N[C@@H](CC(C)C)C(=O)N[C@@H](CC(C)C)C(=O)N[C@H](C=O)CCCNC(=N)N [leupeptin] | partially inhibited | 
3 | c1ccc(CN(CCN(Cc2ccccn2)Cc2ccccn2)Cc2ccccn2)nc1 [TPEN, N,N,N′,N-tetrakis (2-pyridylmethyl) ethylenediamine] | unaffected | 
4 | O=S(=O)(CC1CS1)c1ccc(Oc2ccccc2)cc1 (centres unmarked) [SB3CT] | unaffected | 
5 | CC[N+]1=C(C=CC=CC=C2N(CCCCCC(=O)NCCN3C(=O)CC(SC[C@@H](NC(=O)[C@@H](CCCNC(=N)N)NC(=O)[C@@H](CCCNC(=N)N)NC(=O)[C@@H](CCCNC(=N)N)NC(=O)[C@@H](CCCNC(=N)N)NC(=O)[C@@H](CCCNC(=N)N)NC(=O)[C@@H](CCCNC(=N)N)NC(=O)[C@@H](CCCNC(=N)N)NC(=O)[C@@H](CCCNC(=N)N)NC(=O)[C@@H](CCCNC(=N)N)NC(=O)[C@@H](CC(C)C)NC(=O)[C@@H](CCCCN)NC(=O)[C@@H](CC(C)C)NC(=O)[C@@H](CCC(N)=O)NC(=O)[C@@H](CC(C)C)NC(=O)[C@@H](CCCNC(=N)N)NC(=O)CCCCCNC(=O)[C@@H](CCC(=O)O)NC(=O)[C@@H](CCC(=O)O)NC(=O)[C@@H](CCC(=O)O)NC(=O)[C@@H](CCC(=O)O)NC(=O)[C@@H](CCC(=O)O)NC(=O)[C@@H](CCC(=O)O)NC(=O)[C@@H](CCC(=O)O)NC(=O)[C@@H](CCC(=O)O)NC(=O)[C@H](N)CCC(=O)O)C(N)=O)C3=O)c3ccc(S(=O)(=O)O)cc3C2(C)C)C(C)(C)c2cc(S(=O)(=O)[O-])ccc21 (some centres unmarked) [rlqlkl ACPP] |  | SUV at 6 h ([1]; PyMT, 10 nmol): 0.13 ± 0.03 SUV
6 | CC[N+]1=C(C=CC=CC=C2N(CCCCCC(=O)NCCN3C(=O)CC(SC[C@@H](NC(=O)[C@@H](CCCNC(=N)N)NC(=O)[C@@H](CCCNC(=N)N)NC(=O)[C@@H](CCCNC(=N)N)NC(=O)[C@@H](CCCNC(=N)N)NC(=O)[C@@H](CCCNC(=N)N)NC(=O)[C@@H](CCCNC(=N)N)NC(=O)[C@@H](CCCNC(=N)N)NC(=O)[C@@H](CCCNC(=N)N)NC(=O)[C@@H](CCCNC(=N)N)NC(=O)[C@H](CC(C)C)NC(=O)[C@H](CCCCNC(C)=O)NC(=O)[C@H](CC(C)C)NC(=O)[C@H](CCC(N)=O)NC(=O)[C@H](CC(C)C)NC(=O)[C@H](CCCNC(=N)N)NC(=O)CCCCCNC(=O)[C@@H](CCC(=O)O)NC(=O)[C@@H](CCC(=O)O)NC(=O)[C@@H](CCC(=O)O)NC(=O)[C@@H](CCC(=O)O)NC(=O)[C@@H](CCC(=O)O)NC(=O)[C@@H](CCC(=O)O)NC(=O)[C@@H](CCC(=O)O)NC(=O)[C@@H](CCC(=O)O)NC(=O)[C@@H](CCC(=O)O)NC(=O)CCN4C(=O)C=CC4=O)C(N)=O)C3=O)c3ccc(S(=O)(=O)O)cc3C2(C)C)C(C)(C)c2cc(S(=O)(=O)[O-])ccc21 (some centres unmarked) [Mal-RLQLK(Ac)L ACPP] ({Propanoyl(3-maleimido)}-[dE][dE][dE][dE][dE][dE][dE][dE][dE][Ahx]RLQLK(Ac)L[dR][dR][dR][dR][dR][dR][dR][dR][dR][dC](X1)-NH2) |  | SUV at 48 h ([1]; PyMT, 3 nmol): 2.3 ± 0.6 SUV; Tumor to non-tumor contrast, albumin-reactive peptide [3]: 5.1 fold
7 | CNC(=O)[C@H](Cc1c[nH]c2ccccc12)NC(=O)[C@@H](CC(=O)NO)CC(C)C [GM6001] | unaffected | inhibition of cystic fluid cleavage of RLQLKL ACPP at 1 μM (in words) ([2]; GM6001 at 1 μM, data not shown): no inhibition
8 | aprotinin | partially inhibited | 
9 | CC[N+]1=C(C=CC=CC=C2N(CCCCCC(=O)NCCN3C(=O)CC(SC[C@@H](NC(=O)[C@@H](CCCNC(=N)N)NC(=O)[C@@H](CCCNC(=N)N)NC(=O)[C@@H](CCCNC(=N)N)NC(=O)[C@@H](CCCNC(=N)N)NC(=O)[C@@H](CCCNC(=N)N)NC(=O)[C@@H](CCCNC(=N)N)NC(=O)[C@@H](CCCNC(=N)N)NC(=O)[C@@H](CCCNC(=N)N)NC(=O)[C@@H](CCCNC(=N)N)NC(=O)[C@@H](CC(C)C)NC(=O)[C@@H](CCCCN)NC(=O)[C@@H](CC(C)C)NC(=O)[C@@H](CCC(N)=O)NC(=O)[C@@H](CC(C)C)NC(=O)[C@@H](CCCNC(=N)N)NC(=O)CCCCCNC(=O)[C@@H](CCC(=O)O)NC(=O)[C@@H](CCC(=O)O)NC(=O)[C@@H](CCC(=O)O)NC(=O)[C@@H](CCC(=O)O)NC(=O)[C@@H](CCC(=O)O)NC(=O)[C@@H](CCC(=O)O)NC(=O)[C@@H](CCC(=O)O)NC(=O)[C@@H](CCC(=O)O)NC(=O)[C@H](N)CCC(=O)O)C(N)=O)C3=O)c3ccc(S(=O)(=O)O)cc3C2(C)C)C(C)(C)c2cc(S(=O)(=O)[O-])ccc21 (some centres unmarked) [rlqlkl] |  | SUV at 6 h [4]: 0.34 ± 0.16 SUV
10 | CC[N+]1=C(C=CC=CC=C2N(CCCCCC(=O)NCCN3C(=O)CC(SC[C@@H](NC(=O)[C@@H](CCCNC(=N)N)NC(=O)[C@@H](CCCNC(=N)N)NC(=O)[C@@H](CCCNC(=N)N)NC(=O)[C@@H](CCCNC(=N)N)NC(=O)[C@@H](CCCNC(=N)N)NC(=O)[C@@H](CCCNC(=N)N)NC(=O)[C@@H](CCCNC(=N)N)NC(=O)[C@@H](CCCNC(=N)N)NC(=O)[C@@H](CCCNC(=N)N)NC(=O)CNC(=O)[C@@H](C)NC(=O)[C@@H](CC(C)C)NC(=O)CNC(=O)[C@@H](CC(C)C)NC(=O)[C@H]4CCCN4C(=O)CCCCCNC(=O)[C@@H](CCC(=O)O)NC(=O)[C@@H](CCC(=O)O)NC(=O)[C@@H](CCC(=O)O)NC(=O)[C@@H](CCC(=O)O)NC(=O)[C@@H](CCC(=O)O)NC(=O)[C@@H](CCC(=O)O)NC(=O)[C@@H](CCC(=O)O)NC(=O)[C@@H](CCC(=O)O)NC(=O)[C@H](N)CCC(=O)O)C(N)=O)C3=O)c3ccc(S(=O)(=O)O)cc3C2(C)C)C(C)(C)c2cc(S(=O)(=O)[O-])ccc21 (stereo partly drawn) [PLGLAG ACPP D-amino acid control, reference compound] (H-[dE][dE][dE][dE][dE][dE][dE][dE][dE][Ahx][dP][dL]G[dL][dA]G[dR][dR][dR][dR][dR][dR][dR][dR][dR][dC](X1)-NH2) |  | SUV [1]: 0.14 ± 0.06 SUV
11 | O=C(O)CN(CCN(CC(=O)O)CC(=O)O)CCN(CC(=O)O)CC(=O)O [DTPA, diethylene triamine pentacetic acid] | unaffected | 
12 | CC1(C)SCCN(S(=O)(=O)c2ccc(Oc3ccncc3)cc2)[C@H]1C(=O)NO [prinomastat] | unaffected | 
